GalR3 antag: antagonists of human GalR3; HEK293 GalR3-CNG cAMP membrane potential fluorescence; galR3 body fused to GalR1 C-terminus; AID 651719; 360,000 tested, 0.44% active; inhibition, % at 3 µM;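 active = inhibition above the screen-wide average plus 3 SD, cut at about 13% in these data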;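 note: forskolin and galanin both at EC90 stimulate the cells; cAMP rise reported by CNG channel membrane potential dye signal; 0% = forskolin plus galanin with DMSO and 100% = forskolin alone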
Target sequence (O60755 1-299 limits assumed): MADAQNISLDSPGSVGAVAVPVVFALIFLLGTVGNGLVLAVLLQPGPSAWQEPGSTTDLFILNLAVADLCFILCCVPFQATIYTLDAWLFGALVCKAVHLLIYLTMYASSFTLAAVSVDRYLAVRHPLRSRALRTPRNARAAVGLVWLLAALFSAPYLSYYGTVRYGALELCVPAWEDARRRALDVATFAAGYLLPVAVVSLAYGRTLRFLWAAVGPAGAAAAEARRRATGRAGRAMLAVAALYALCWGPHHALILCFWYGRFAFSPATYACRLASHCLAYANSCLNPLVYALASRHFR
NR2F2 inh: NR2F2 (human) inhibition, primary screen; 370,000 tested, 0.7% active; P24468; HEK293T NGFI-A luciferase reporter, luminescence; inhibition, % at 8.6 µM;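 active = inhibition above a per-plate cutoff, mean inhibition of test wells between control levels plus 3 SD, cut at about 38% in these data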;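 note: cells cotransfected with COUP-TFII expression vector driving the NGFI-A reporter; 0% = median of COUP-TF2 test wells and 100% = reporter-only cells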
Target sequence (P24468 whole entry, looked up): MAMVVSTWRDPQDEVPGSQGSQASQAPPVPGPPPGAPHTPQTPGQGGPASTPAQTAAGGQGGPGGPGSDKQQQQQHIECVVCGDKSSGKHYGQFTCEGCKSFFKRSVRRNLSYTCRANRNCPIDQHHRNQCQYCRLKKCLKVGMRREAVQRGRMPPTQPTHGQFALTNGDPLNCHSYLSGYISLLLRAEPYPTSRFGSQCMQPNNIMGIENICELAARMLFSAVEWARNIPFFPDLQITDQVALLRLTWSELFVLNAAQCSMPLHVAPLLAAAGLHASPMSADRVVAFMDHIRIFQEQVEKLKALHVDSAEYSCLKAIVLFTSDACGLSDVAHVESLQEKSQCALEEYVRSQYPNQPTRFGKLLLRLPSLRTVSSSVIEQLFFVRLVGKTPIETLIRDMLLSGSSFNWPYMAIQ
NR2E3 ag-1: agonists of human NR2E3 nuclear receptor. Q9Y5X4. CHO-S Gal4-NCOR/VP16-NR2E3 two-hybrid, luciferase. inhibition of corepressor binding, % at 3.98 µM. 360,000 tested, 0.35% active;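 active = inhibition above the mean of all tested compounds plus 3 SD, cut at about 70% in these data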;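 note: 0% = DMSO with NR2E3 transfected cells and 100% = cells lacking NR2E3 construct; higher means lower luciferase signal from less NR2E3 corepressor binding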
NR2E3 ag-2: agonists of human nuclear receptor NR2E3 | inhibition of corepressor binding, % at 4.78 µM | 320,000 tested, 0.12% active | AID 2300 | GST-NR2E3/biotin-RetCOR TR-FRET, 1536-well | Q9Y5X4;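 active = percent inhibition above the cutoff of mean plus 3 SD of all tested compounds, set per screening campaign, cut at about 20% in these data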;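 note: 0% = DMSO wells and 100% = biotin wells as full block of FRET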
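Material: NR2E3–RetCOR corepressor complex | Quantity: 1.35 nM GST-tagged NR2E3 final | Schedule: 5 h at 4 °C | Replication: Singlicate compound wells | Reagent: RetCOR corepressor, biotinylated, 7 nM | Controls: Biotin wells as high control, 0.6% DMSO wells as low control | Signal: TR-FRET, Eu(K)-anti-GST donor, streptavidin-D2 acceptor, ex 340, em 617/671 nm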
SMARCA2 activ: increases SMARCA2 function in MMTV reporter cells. MG213 cells, MMTV-luciferase reporter, dexamethasone, overnight. activation, % at 9.1 µM. 370,000 tested, 1% active. AID 652017; in the data active = activation above about 7.8%;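 note: 0% = vehicle wells and 100% = reference activator wells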
NR2E3 ag conf: confirmation of human NR2E3 agonists. shares compounds with NR2E3 ag-1. CHO-S mammalian two-hybrid NR2E3-NCOR, luciferase luminescence. inhibition, % at 3.98 µM. 2,300 tested, 51% active. AID 624378;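 active = average inhibition above a cutoff equal to the mean inhibition of all tested compounds plus one SD, cut at about 70% in these data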;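 note: 0% = DMSO in NR2E3 cells and 100% = DMSO in cells lacking NR2E3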
VP16 counter: reduces GAL4-VP16 reporter signal in NR2E3 counterscreen. shares compounds with NR2E3 ag-1. CHO-S GAL4-VP16 luciferase reporter, luminescence. inhibition, % at 3.98 µM. 2,300 tested, 29% active. AID 624379;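 active = mean inhibition above a cutoff equal to the average over all tested compounds plus one standard deviation, cut at about 70% in these data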;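 note: luciferase from a UAS reporter driven by GAL4-VP16 transactivation; 0% = DMSO with VP16-transfected cells and 100% = DMSO with cells lacking VP16; higher means less reporter light so more repression of VP16 activity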
* = called active by the depositor; x = no result shown. Only some compounds are listed: those with a hit (about 2.2% of all), similar ones and a draw of the others.

SMILES	GalR3 antag	NR2F2 inh	NR2E3 ag-1	NR2E3 ag-2	SMARCA2 activ	NR2E3 ag conf	VP16 counter
Cc1nn(C)c(C)c1N1C(=O)c2cccc3c(N)ccc(c23)C1=O	12	15	-19	-7	-2	x	x
Cc1ccccc1Cn1nnc(C(=O)Nc2cccc(C)c2C)c1N	-6	-18	66	4	-2	87*	36
COC(=O)C1CN(CC(C)C)CCS(=O)(=O)N1Cc1ccc(Cl)cc1 (centres undefined)	x	-19	x	x	4	x	x
COc1ccc(S(=O)(=O)Nc2ccc3c(c2)OCO3)cc1OC	-7	-6	-7	-1	-1	x	x
Nc1nc2ccccc2cc1C(=O)NCCCCc1ccccc1	x	x	96*	x	x	97*	90*
CC(=O)N1CCCN(C(=O)c2cc(COc3c(F)cccc3F)on2)CC1	6	-18	-11	-3	-1	x	x
O=Cc1cc2cc3c(cc2nc1Cl)OCCO3	x	x	x	2	x	x	x
Cn1nnnc1Sc1ncnc2scc(-c3ccccc3C(F)(F)F)c12	1	-32	58	1	0	45	50
CC(=O)c1cccc(NS(=O)(=O)c2ccc(-c3cc(C)no3)s2)c1	-1	22	96*	5	-2	70*	60
Cc1ccc(NC(=O)CSc2nc3ccccc3c(=O)[nH]2)cc1[N+](=O)[O-]	3	-1	56	x	-3	46	60
O=C1N[C@H](Cc2ccccc2)COC(=O)[C@H](Cc2ccc(F)cc2)C/C=C\C[C@H]1CC(=O)N(CCO)Cc1ccccc1	-11	9	62	x	1	63	16
Cc1ccc(-c2ccc(S(=O)(=O)Nc3cccnc3)cc2)cc1	0	-16	65	2	-3	84*	69
Cc1nc(N2CCN(C(=O)COc3ccccc3)CC2)c2c(C)c(C)sc2n1	-2	1	3	-3	1	x	x
Cc1csc2c(N3CCN(C(=O)Nc4ccc(Cl)c(Cl)c4)CC3)ncnc12	1	6	81*	3	-2	97*	84*
Cc1ccc(S(=O)(=O)N2[C@@H](c3ccc(Cl)c(Cl)c3)C(C(=O)O)=C[C@H]2CC2CCCC2)cc1	3	1	88*	x	-1	82*	47
COc1ccc2oc(C(=O)OCC(=O)N3CCN(S(=O)(=O)c4ccc(C)cc4)CC3)c(C)c2c1	-1	-1	70*	3	-2	86*	72*
O=[N+]([O-])c1ccc(N2CCN(C(=S)NCc3ccc(Cl)cc3)CC2)cc1	-10	24	54	1	-7	91*	69
O=C1C(=O)N(c2nccs2)C(c2ccccc2)/C1=C(\O)c1ccc2c(c1)OCCO2 (centres undefined)	x	x	76*	11	x	82*	44
O=C(Nc1cccc(OC(F)(F)F)c1)C1Cc2c(-c3ccc4c(c3)OCO4)ccnc2O1 (centres undefined)	-8	26	81*	x	-4	82*	19
Cc1ccc[n+](CC(=O)Nc2cc(C(F)(F)F)ccc2Cl)c1	-4	7	0	7	1	x	x
COc1cccc2sc(Nc3nc(-c4ccccn4)cs3)nc12	x	x	97*	2	x	100*	-25
CC(=O)Nc1sc2c(c1-c1nc3ccccc3s1)CN(C(C)C)C2	x	-52	x	x	x	x	x
C[C@H]1[C@@H](OC(=O)NCCc2ccccc2)CC[C@@]23CCCN2C(=O)CCC[C@@H]13	x	2	x	x	x	x	x
COc1ccc2ccccc2c1/C=N/NC(=O)c1sc(N)c(C#N)c1C	0	19	6	0	-1	x	x
COc1ccc([C@@H]2C[C@H]3[C@@H](CN2S(=O)(=O)c2ccccc2)C(=O)C[C@@H](c2cccc(Cl)c2)N3S(=O)(=O)c2ccc(C)cc2)cc1	x	x	62	x	x	72*	55
SMILES	GalR3 antag	NR2F2 inh	NR2E3 ag-1	NR2E3 ag-2	SMARCA2 activ	NR2E3 ag conf	VP16 counter
CC(C)C(=O)NC(c1ccccc1)c1cc([N+](=O)[O-])c2cccnc2c1O (centres undefined)	-5	-6	20	2	-3	x	x
O=C(Nc1ccc(OCC(F)(F)C(F)F)c(C(F)(F)F)c1)c1ccccc1	-3	-4	-13	0	-1	x	x
COc1ccc(-c2ccc3oc(-c4ccc(OC)cc4)c(-c4ccc(OC)cc4)c3c2)cc1	-6	-10	-3	0	-1	x	x
CC(Cl)=CCn1c(NCCc2ccccc2)nc2c1c(=O)n(C)c(=O)n2C	-4	12	48	x	-6	91*	71*
Cc1ccc(S(=O)(=O)NCc2ccccc2)cc1C(=O)NCCc1ccc(S(N)(=O)=O)cc1	-6	10	58	5	-1	4	1
Cc1ccc(S(=O)(=O)N2[C@@H](c3ccc(C(C)(C)C)cc3)C(C(=O)O)=CC[C@H]2c2ccc(Cl)cc2)cc1	-8	7	99*	x	-5	99*	66
COc1cc(/C=N/NC(=O)c2sc(N)c(C#N)c2C)cc(Br)c1O	-6	-22	60	-2	3	4	-6
NS(=O)(=O)c1ccc(NC(=S)N2CCN(Cc3ccc(Cl)c(Cl)c3)CC2)cc1	-9	4	-38	-1	-4	x	x
O=c1c2cc3cc(Cl)ccc3nc2ncn1N1CCCCC1	x	-6	x	x	-3	x	x
O=C1NC(=O)/C(=C/c2ccccc2OCc2ccccc2)S1	-4	8	51	4	-1	57	45
O=C(Nc1ccc(OC(F)F)cc1)c1ncc(Cl)c(Cl)c1Cl	-4	3	0	0	-5	x	x
COc1cc(C)c(NC(=O)COc2cccc3c2OC(C)(C)C3)cc1OC	x	x	62	-4	x	10	41
N#Cc1c(N)n(C2OC(CO)C(O)C2O)c2ncnc(N)c12 (centres undefined)	-2	17	89*	x	-9	96*	89*
Cc1c(C#N)c2ncn(CCCN(C)C)c(=O)c2n1-c1ccccc1	-4	-6	90*	2	2	-9	-10
O=S(=O)(c1ccc2c(c1)OCCO2)N1CCC(n2nnc3cc(C(F)(F)F)ccc32)CC1	-1	18	52	4	-8	42	18
O=C(CN1C(=O)CCSc2ccccc21)Nc1ccc(Cl)c(Cl)c1	x	28	x	x	-1	x	x
CCOC(=O)c1csc(NC(=O)C2CCCN(S(=O)(=O)c3cc(OC)ccc3OC)C2)n1 (centres undefined)	x	3	x	x	-6	x	x
O=C1CCC[C@H]2C[C@H](NCc3ccc(Br)cc3)CC[C@]23CCCN13	x	6	x	x	x	x	x
c1nc(NCC2CCCC2)c2cc(-c3ccc4c(c3)OCO4)ccc2n1	x	-2	x	x	x	x	x
COc1cnc(-c2ccccn2)nc1Sc1cccc(Cl)c1	-5	11	52	0	4	63	5
